Laboratory results taken from ChEMBL document CHEMBL1833819, “Dihydroquinazolines as a novel class of Trypanosoma brucei trypanothione reductase inhibitors: discovery, synthesis, and characterization of their binding mode by protein crystallography” (J Med Chem, 2011).

Columns and labels:
[1] = molecular target: Trypanothione reductase (Trypanosoma brucei brucei, UniProt P39051); assay: Inhibition of recombinant trypanothione reductase from Trypanosoma brucei brucei S427 by DTNB-coupled spectrophotometric assay
In short: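 Recombinant T. brucei brucei S427 TryR tested in a nonenzymatically coupled spectrophotometric assay, where DTNB reduction to TNB is followed as A412 increase. IC50 is the mean of independent duplicates (at least two replicates).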

[2] = tested on: MRC5; assay: Cytotoxicity against human MRC5 cells by resazurin fluorescence-based viability assay; type: cell-based
In short: (§1)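 Bloodstream-form T. b. brucei parasites and MRC5 cells were assayed in resazurin fluorescence-based viability tests. […] Pentamidine served as the positive control in all T. brucei plates.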

[3] = tested on: Trypanosoma brucei brucei; assay: Antitrypanosomal activity against blood stream form Trypanosoma brucei brucei by resazurin fluorescence-based viability assay; type: functional, organism-based; in short: as §1

Chain of Trypanothione reductase (P39051 whole entry): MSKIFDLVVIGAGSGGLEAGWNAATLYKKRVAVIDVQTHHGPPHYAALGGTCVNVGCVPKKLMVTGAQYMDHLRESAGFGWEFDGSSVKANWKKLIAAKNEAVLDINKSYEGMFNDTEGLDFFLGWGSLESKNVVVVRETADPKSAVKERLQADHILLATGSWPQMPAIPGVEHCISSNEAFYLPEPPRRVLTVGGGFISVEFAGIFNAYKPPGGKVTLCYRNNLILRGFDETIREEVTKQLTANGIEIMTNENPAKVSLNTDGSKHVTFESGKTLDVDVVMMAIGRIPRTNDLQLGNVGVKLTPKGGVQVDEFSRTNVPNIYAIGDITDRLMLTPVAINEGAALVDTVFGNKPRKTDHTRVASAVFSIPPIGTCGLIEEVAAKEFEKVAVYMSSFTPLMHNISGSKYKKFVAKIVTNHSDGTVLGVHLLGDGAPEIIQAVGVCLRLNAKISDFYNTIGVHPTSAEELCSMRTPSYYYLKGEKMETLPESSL

SMILES | IC50 [1] [nM] | EC50 [2] [nM] | EC50 [3] [nM]
CC1=Nc2ccc(Br)cc2C(c2ccccc2)N1CC(=O)NN (racemic) | 15000 | – | –
CC1=Nc2ccc(Br)cc2C(c2ccccc2)N1CC(=O)O (racemic) | 37000 | – | –
CC1=Nc2ccc(Cl)cc2C(c2ccccc2)N1CCCN(C)C (racemic) | 1000 | 2700 | –
COC(=O)CN1C(CCN2CCOCC2)=Nc2ccc(Br)cc2C1c1ccccc1 (racemic) | 93000 | – | –
COCC(=O)NCCN1C(C)=Nc2ccc(Cl)cc2C1c1ccccc1 (racemic) | 1300 | – | –
CC1=Nc2ccc(-c3cccc4ccccc34)cc2C(c2ccccc2)N1CCN1CCCCC1 (racemic) | 8000 | – | –
CC1=Nc2ccc(Cl)cc2C(c2ccccc2)N1CCN1CCN(C(=O)C2CC2)CC1 (racemic) | 1500 | – | –
COc1ccccc1CN1C(C)=Nc2ccc(Cl)cc2C1c1ccccc1 (racemic) | 1100 | – | –
CC1=Nc2ccc(Cl)cc2C(c2ccc(C(C)(C)C)cc2)N1CCN1CCCCC1 (racemic) | 7900 | – | –
CCOC(=O)CN1C(C)=Nc2ccc(Br)cc2C1c1ccccc1 (racemic) | 12000 | – | –
CC1=Nc2ccc(Cl)cc2C(c2cccc(Cl)c2)N1CCN1CCCCC1 (stereo not drawn) | 1200 | – | –
CC(=O)N1CCN(CCN2C(C)=Nc3ccc(Cl)cc3C2c2ccccc2)CC1 (racemic) | 1700 | – | –
CC1=Nc2ccc(Cl)cc2C(O)(c2ccc(C)cc2)N1CCN1CCCCC1 (racemic) | 710 | 5700 | 1500
CC1=Nc2ccc(Cl)cc2C(c2ccccc2)N1CCc1ccccc1 (racemic) | 2000 | – | –
CC1=Nc2ccc(Cl)cc2C(c2ccccc2)N1Cc1ccc(C(F)(F)F)cc1 (racemic) | 2200 | – | –
COc1ccc(C2c3cc(Cl)ccc3N=C(C)N2CCN2CCCCC2)cc1 (racemic) | 1500 | – | –
CC1=Nc2ccc(Cl)cc2C(O)(c2ccc(F)cc2)N1CCN1CCCCC1 (racemic) | 8300 | – | –
CC1=Nc2ccc(Cl)cc2C(c2ccccc2)N1CCN1CCN(C(=O)c2ccccc2)CC1 (racemic) | 1600 | – | –
CC1=Nc2ccc(Br)cc2C(c2ccccc2)N1CCN1CCCCC1 (racemic) | 790 | 8400 | 440
CC1=Nc2ccc(Cl)cc2C(c2cccc(O)c2)N1CCN1CCCCC1 (racemic) | 1600 | – | –
CC1=Nc2ccc(Cl)cc2C(c2cccc(F)c2)N1CCN1CCCCC1 (stereo not drawn) | 900 | 10000 | 2000
COC(=O)CN1C(C)=Nc2ccc(Cl)cc2C1c1ccccc1 (racemic) | 9400 | – | –

SMILES | IC50 [1] [nM] | EC50 [2] [nM] | EC50 [3] [nM]
CC1=Nc2ccc(Cl)cc2C(c2ccccc2)N1Cc1ccccc1F (racemic) | 940 | 36000 | 14000
CC1=Nc2c(-c3ccccc3)cc(Cl)cc2C(c2ccccc2)N1CCCN(C)C (racemic) | 24000 | – | –
COC(=O)CN1C(c2ccccc2)=Nc2ccc(C)cc2C1c1ccccc1 (racemic) | > 100000 | – | –
CCC1=Nc2ccc(Br)cc2C(c2ccccc2)N1CC(=O)OC (racemic) | 23000 | – | –
CC1=Nc2ccc(Cl)cc2C(c2ccc(O)cc2)N1CCN1CCCCC1 (racemic) | 20000 | – | –
O=C1CN2C(=Nc3ccc(Br)cc3C2c2ccccc2)CCN1 (racemic) | 39000 | – | –
CC1=Nc2ccc(Cl)cc2C(Cc2ccccc2)N1CCN1CCCCC1 (racemic) | 50000 | – | –
CC1=Nc2ccc(-c3ccccc3)cc2C(c2ccccc2)N1CCN1CCCCC1 (racemic) | 7300 | 3400 | 750
CC1=Nc2ccc(Cl)cc2C(c2ccccc2)N1CCN1CCOCC1 (racemic) | 2800 | – | –
CC1=Nc2ccc(Cl)cc2C(c2ccc(Cl)cc2)N1CCN1CCCCC1 (racemic) | 730 | – | –
CC1=Nc2ccc(Cl)cc2C(c2ccc(C)cc2)N1CCN1CCCCC1 (racemic) | 590 | 5000 | 1400
CC(=O)NCCN1C(C)=Nc2ccc(Cl)cc2C1c1ccccc1 (racemic) | 2100 | – | –
COCC(=O)N1CCN(CCN2C(C)=Nc3ccc(Cl)cc3C2c2ccccc2)CC1 (racemic) | 1600 | – | –
CC1=Nc2ccccc2C(c2ccccc2)N1CCN1CCCCC1 (racemic) | 780 | 23000 | 12000
CC1=Nc2ccc(Cl)cc2C(c2ccccc2)N1CCNC(=O)C1CC1 (racemic) | 2300 | – | –
COC(=O)CN1C(C)=Nc2ccc(Br)cc2C1c1ccccc1Cl (racemic) | > 100000 | – | –
CC1=Nc2ccc(Cl)cc2C(c2ccccc2)N1CCN(C)C (racemic) | 3500 | – | –
CC1=Nc2ccc(Cl)cc2C(c2ccccc2)N1Cc1cccc(C(F)(F)F)c1 (racemic) | 1500 | – | –
COc1ccc(C2(O)c3cc(Cl)ccc3N=C(C)N2CCN2CCCCC2)cc1 (racemic) | 4900 | – | –
CC1=Nc2ccc(-c3ccco3)cc2C(c2ccccc2)N1CCN1CCCCC1 (racemic) | 1300 | – | –
CCN1C(C)=Nc2ccc(Cl)cc2C1c1ccccc1 (racemic) | 1200 | – | –
CC1=Nc2ccc(Cl)cc2C(c2ccccc2)N1CCN1CCCCC1 (racemic) | 1800 | 14000 | 1300

SMILES | IC50 [1] [nM] | EC50 [2] [nM] | EC50 [3] [nM]
COC(=O)CN1C(c2cc(OC)c(OC)c(OC)c2)=Nc2ccc(C)cc2C1c1ccccc1 (racemic) | > 100000 | – | –
CC1=Nc2ccc(Cl)cc2C(c2cccc(C)c2)N1CCN1CCCCC1 (racemic) | 4600 | – | –
CC1=Nc2ccc(Cl)cc2C(c2ccc(F)cc2)N1CCN1CCCCC1 (racemic) | 4900 | – | –
CC1=Nc2ccc(Cl)cc2C(c2ccccc2)N1Cc1ccc(Cl)cc1 (racemic) | 2200 | – | –
CC1=Nc2ccc(-c3cc4ccccc4o3)cc2C(c2ccccc2)N1CCN1CCCCC1 (racemic) | 8500 | – | –
CC1=Nc2ccc(Cl)cc2C(c2ccccc2)N1CCNC(=O)Cc1ccccc1 (racemic) | 1800 | – | –
CC1=Nc2ccc(Cl)cc2C(C2CCCCC2)N1CCN1CCCCC1 (racemic) | 27000 | – | –
COC(=O)CN1C(CN2CCOCC2)=Nc2ccc(Br)cc2C1c1ccccc1 (racemic) | 89000 | – | –
CC1=Nc2ccc(Cl)cc2C(c2ccccc2)N1CCNC(=O)OC(C)(C)C (racemic) | 2600 | – | –
COc1cccc(C2c3cc(Cl)ccc3N=C(C)N2CCN2CCCCC2)c1 (stereo not drawn) | 28000 | – | –
CC1=Nc2ccc(-c3ccncc3)cc2C(c2ccccc2)N1CCN1CCCCC1 (stereo not drawn) | 4400 | – | –
CC1=Nc2ccc(Cl)cc2C(c2ccccc2)N1CCO (racemic) | 1700 | – | –
CC1=Nc2ccc(Cl)cc2C(c2ccccc2)N1Cc1cccc(Cl)c1 (racemic) | 3500 | – | –
CC1=Nc2ccc(Cl)cc2C(c2ccc(Cl)c(Cl)c2)N1CCN1CCCCC1 (racemic) | 1300 | – | –
CC1=Nc2ccc(-c3ccsc3)cc2C(c2ccccc2)N1CCN1CCCCC1 (stereo not drawn) | 790 | – | –
CC1=Nc2ccc(Cl)cc2C(c2ccccc2)N1CCNC(=O)c1ccccc1 (racemic) | 1700 | – | –
O=C1CN2C(=Nc3ccc(Br)cc3C2c2ccccc2)CN1 (racemic) | 37000 | – | –
CNCCN1C(C)=Nc2ccc(Cl)cc2C1c1ccccc1 (racemic) | 2000 | – | –
CC1=Nc2ccc(Cl)cc2C(c2ccccc2)N1CCN1CCN(C(=O)OC(C)(C)C)CC1 (racemic) | 1500 | – | –
CC1=Nc2ccc(Cl)cc2C(c2ccccc2)N1Cc1ccc(C)cc1 (racemic) | 1300 | – | –
CC1=Nc2ccc(Cl)cc2C(c2ccccc2)N1CCN1CCN(C(=O)Cc2ccccc2)CC1 (racemic) | 2000 | – | –
CC1=Nc2ccc(Cl)cc2C(c2ccc(C)c(C)c2)N1CCN1CCCCC1 (racemic) | 6800 | – | –
